Usually EC50 stands for the midpoint of the concentration-response curve. Low readings indicate a more potent agent, high ones a less potent agent. One may read the GI50 as the concentration giving 50% growth inhibition.

Data on 1 molecule can be found in ChEMBL document CHEMBL1817631, “Synthesis and characterization of tritylthioethanamine derivatives with potent KSP inhibitory activity” (Bioorg Med Chem, 2011).

Assay [1] can be described thus: Inhibition of bipolar spindle formation in Strongylocentrotus purpuratus eggs. It counts as functional, Egg. The gist of the method:
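S. purpuratus eggs (gametes released with 0.5M KCl) were fertilized in artificial seawater with 2 mM 3-amino triazole and stripped of envelopes 20 min post-fertilization. They were then cultured with 0.1% DMSO or inhibitor at 100 nM–100 μM, fixed at first mitosis and stained for microtubules and DNA. 100 cells per condition were scored for bipolar spindles to derive EC50.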

A further assay relates to COLO 205. In words: Growth inhibition of human COLO205 cells. It counts as functional.
The test system of another assay is UACC-62. The experiment in a line: Growth inhibition of human UACC62 cells. It counts as functional.
Another assay deals with HCC 2998. In words: Growth inhibition of human HCC2998 cells. It counts as functional.
Another assay concerns SNB-19. In words: Growth inhibition of human SNB19 cells. It counts as functional.
A further assay has as its system 786-0. The experiment in a line: Growth inhibition of human 786-0 cells. It counts as functional.
The test system of assay [2] is HeLa. In words: Induction of KSP depletion in human HeLa cells after 4 hrs by immunofluorescence analysis. It counts as functional, cell-based. The gist of the method: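 HeLa cells were treated 4 h across a concentration series of compound in DMSO, then fixed in 100% MeOH at −20 °C. They were probed overnight at 4 °C with mouse anti-KSP and rabbit anti-EB1 to mark microtubules, with Alexa Fluor secondaries and DNA counterstain. KSP (green channel) images were taken at equivalent exposure times.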

The subject of another assay is ACHN. The experiment in a line: Growth inhibition of human ACHN cells. It is filed as functional.
The next assay deals with CAKI-1. In words: Growth inhibition of human Caki1 cells. It is filed as functional.
The target of assay [3] is Centromere-associated protein E (Homo sapiens) (UniProt Q02224). The experiment in a line: Inhibition of CENP-E. In outline: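 Microtubule-activated ATPase end-point assay with kinesin motor domain at 0.08 μg/μl final. Reactions were started with 2 mM ATP, run 5 min at room temperature, and stopped with CytoPhos. After 10 min more, absorbance was read at 650 nm. Compounds were tested at 0.25–10 μM against a 0.1% DMSO control, in triplicate. IC50 came from four-parameter non-linear regression.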

In assay [4] the test system is HeLa. The experiment in a line: Effect on interphase microtubule organization in human HeLa cells at 1 uM. It counts as functional, cell-based. In outline:
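HeLa cells were grown in MEM/Earle's BSS with 10% FBS at 37 °C and 5% CO2, then treated 4 h with 1 μM compound or 0.1% DMSO carrier. Cells were fixed in 100% MeOH at −20 °C and blocked in PBS-5% BSA. They were stained overnight at 4 °C with mouse anti-tubulin and for DNA, then imaged by epifluorescence with structured illumination.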

The subject of another assay is A549. The experiment in a line: Growth inhibition of human A549 cells. It is filed as functional.
The subject of another assay is SW-620. In words: Growth inhibition of human SW620 cells. It counts as functional.
In the next assay the test system is UACC-257. In words: Growth inhibition of human UACC257 cells. It is filed as functional.

Each structure is given as a SMILES string. Active and inactive are the calls of the source. The calls are words filed in the database; no cut-off is given here.

Sequence of Centromere-associated protein E (Homo sapiens) (Q02224 whole entry, the tested form may be a part): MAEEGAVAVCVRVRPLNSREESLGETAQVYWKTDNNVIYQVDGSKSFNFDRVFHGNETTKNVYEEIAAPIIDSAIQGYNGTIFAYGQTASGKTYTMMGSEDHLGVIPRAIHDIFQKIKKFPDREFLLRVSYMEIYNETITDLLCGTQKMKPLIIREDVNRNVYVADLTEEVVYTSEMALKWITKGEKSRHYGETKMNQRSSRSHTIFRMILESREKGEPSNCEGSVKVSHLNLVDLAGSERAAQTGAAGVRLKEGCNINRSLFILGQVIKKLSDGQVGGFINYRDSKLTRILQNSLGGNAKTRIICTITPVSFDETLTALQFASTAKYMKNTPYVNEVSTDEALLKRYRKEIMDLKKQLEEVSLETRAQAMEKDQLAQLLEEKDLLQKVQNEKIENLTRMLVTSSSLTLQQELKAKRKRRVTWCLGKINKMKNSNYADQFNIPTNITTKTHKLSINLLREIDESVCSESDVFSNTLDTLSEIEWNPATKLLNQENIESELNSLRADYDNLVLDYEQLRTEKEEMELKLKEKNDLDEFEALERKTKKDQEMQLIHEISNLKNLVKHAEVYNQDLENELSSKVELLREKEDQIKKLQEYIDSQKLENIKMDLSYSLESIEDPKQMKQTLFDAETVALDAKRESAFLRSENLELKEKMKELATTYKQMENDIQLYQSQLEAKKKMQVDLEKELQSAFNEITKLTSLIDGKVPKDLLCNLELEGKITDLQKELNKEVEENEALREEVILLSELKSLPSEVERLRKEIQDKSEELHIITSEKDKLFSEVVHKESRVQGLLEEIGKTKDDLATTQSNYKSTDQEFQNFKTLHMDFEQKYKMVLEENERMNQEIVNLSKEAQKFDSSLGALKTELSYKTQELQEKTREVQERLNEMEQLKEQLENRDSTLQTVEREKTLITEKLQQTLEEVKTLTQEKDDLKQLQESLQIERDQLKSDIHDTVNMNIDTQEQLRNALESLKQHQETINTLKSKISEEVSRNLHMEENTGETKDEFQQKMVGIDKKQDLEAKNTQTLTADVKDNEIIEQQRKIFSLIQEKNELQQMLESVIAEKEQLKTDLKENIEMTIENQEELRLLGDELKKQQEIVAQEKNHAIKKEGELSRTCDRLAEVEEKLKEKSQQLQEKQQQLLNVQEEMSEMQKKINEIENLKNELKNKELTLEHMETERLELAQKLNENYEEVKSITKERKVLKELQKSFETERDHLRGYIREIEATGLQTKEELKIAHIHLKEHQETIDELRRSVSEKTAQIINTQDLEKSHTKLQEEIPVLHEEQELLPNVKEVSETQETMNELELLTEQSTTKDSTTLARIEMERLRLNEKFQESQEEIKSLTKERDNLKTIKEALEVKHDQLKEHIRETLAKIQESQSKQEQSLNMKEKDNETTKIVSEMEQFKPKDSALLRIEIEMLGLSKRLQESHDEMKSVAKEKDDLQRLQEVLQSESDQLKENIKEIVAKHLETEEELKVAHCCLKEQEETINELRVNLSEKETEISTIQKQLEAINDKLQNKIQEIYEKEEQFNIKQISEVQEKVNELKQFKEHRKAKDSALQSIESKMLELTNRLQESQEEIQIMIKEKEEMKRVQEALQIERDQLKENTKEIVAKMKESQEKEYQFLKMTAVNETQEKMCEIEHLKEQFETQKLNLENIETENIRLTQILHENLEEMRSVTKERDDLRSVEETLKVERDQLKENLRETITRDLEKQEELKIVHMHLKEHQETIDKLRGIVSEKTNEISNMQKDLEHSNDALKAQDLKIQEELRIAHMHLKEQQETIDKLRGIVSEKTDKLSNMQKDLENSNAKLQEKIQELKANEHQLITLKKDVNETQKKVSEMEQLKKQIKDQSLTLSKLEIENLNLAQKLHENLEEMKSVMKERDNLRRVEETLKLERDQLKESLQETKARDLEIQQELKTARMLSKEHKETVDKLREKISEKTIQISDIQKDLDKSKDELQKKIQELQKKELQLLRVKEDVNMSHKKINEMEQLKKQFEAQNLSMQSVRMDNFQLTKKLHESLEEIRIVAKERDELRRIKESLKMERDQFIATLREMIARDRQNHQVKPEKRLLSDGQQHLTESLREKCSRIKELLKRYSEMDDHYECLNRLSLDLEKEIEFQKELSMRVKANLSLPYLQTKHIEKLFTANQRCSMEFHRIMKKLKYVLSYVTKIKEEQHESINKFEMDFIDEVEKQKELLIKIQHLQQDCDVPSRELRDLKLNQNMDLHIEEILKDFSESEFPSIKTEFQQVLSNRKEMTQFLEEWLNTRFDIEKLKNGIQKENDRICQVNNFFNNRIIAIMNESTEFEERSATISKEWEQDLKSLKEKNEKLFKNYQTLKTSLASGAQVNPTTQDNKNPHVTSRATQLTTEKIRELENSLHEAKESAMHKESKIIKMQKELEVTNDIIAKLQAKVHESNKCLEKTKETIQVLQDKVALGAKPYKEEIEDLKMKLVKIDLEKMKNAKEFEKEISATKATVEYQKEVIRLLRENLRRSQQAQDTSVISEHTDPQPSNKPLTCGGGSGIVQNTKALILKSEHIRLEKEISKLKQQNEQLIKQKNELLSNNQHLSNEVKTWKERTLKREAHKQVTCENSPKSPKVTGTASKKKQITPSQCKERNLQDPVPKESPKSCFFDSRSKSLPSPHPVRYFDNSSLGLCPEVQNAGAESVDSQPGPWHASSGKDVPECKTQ

In assay [1], `COc1ccc(C(SC[C@H](N)CO)(c2ccccc2)c2ccccc2)cc1` came in with an EC50 of 28000 nM. The 50% growth inhibitory concentration (GI50) with COLO 205 was 80 nM; with UACC-62 it was 250 nM; with HCC 2998, 50 nM; with SNB-19, 250 nM; in the assay with 786-0, 440 nM; in the assay with ACHN, 490 nM. For the same molecule, the GI50 in the assay on CAKI-1 stood at 450 nM; in the assay with A549, 330 nM; in the assay with SW-620, 70 nM; with UACC-257, 540 nM. In addition, the Activity entry in the assay with HeLa [2] is “Dose-dependent effect”. The inhibition result in [3] was “inactive”. For the same molecule, the result with HeLa [4] was inactive.
